# Compound activity (PubChem BioAssay)
# Compounds with a hit are over-represented: about 3.1% of the library has one in this group of screens.
# GalR3 antagonist = human GalR3 antagonism; inhibition, % at 3 µM; HEK293 GalR3-CNG cAMP membrane potential fluorescence; galR3 body fused to GalR1 C-terminus; actives 0.44% (n = 360,000); AID 651719; O60755;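 active = inhibition above the screen-wide average plus 3 SD, cut at about 13% in these data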;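 also: forskolin and galanin both at EC90 stimulate the cells; cAMP rise reported by CNG channel membrane potential dye signal; 0% = forskolin plus galanin with DMSO and 100% = forskolin alone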
# OX1R antag-1 = blocks the human orexin 1 receptor | OX1R-expressing cells, FRET antagonist read-out | inhibition, % at 6.6 µM | actives 1.8% (n = 330,000); in the data active = inhibition mostly above about 38%, no sharp cut-off; inactive = mostly below about 40%;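 also: 0% = agonist challenge alone and 100% = reference antagonist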
# CHO parental Ca = counter-screen: ATP calcium response change in parental CHO cells; parental CHO-K1, ATP-induced calcium, Fluo-8 fluorescence; actives 0.63% (n = 330,000); inhibition, % at 5.6 µM;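 active = inhibition above that plate's mean sample inhibition plus 3 SD, cut at about 26% in these data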;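 also: 0% = ATP-challenged DMSO wells and 100% = DMSO wells without ATP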
#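 Material – parental CHO cells · Reagent – ATP stimulus · Compound – single nominal dose of 5.6 µM per compound · Detection – Fluo-8 fluorescence · Read-out basis – percent inhibition of calcium signal · Controls – ATP-challenged DMSO wells low, unchallenged DMSO wells high · Repeats – no replicates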
# OX1R antag-2 = antagonists of human orexin 1 receptor. O43613. CHO/OX1R cells, Fluo-8 calcium fluorescence, orexin A. inhibition, % at 5 µM. actives 0.43% (n = 330,000);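 active = inhibition above its plate's threshold, mean inhibition of all tested compounds on the plate plus 3 SD, cut at about 37% in these data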;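 also: 0% = orexin A challenge wells and 100% = SB-334867-A antagonist wells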
# GPR7 antag = human neuropeptides B/W receptor 1 antagonism. P48145. GPR7-expressing cells, fluorescence antagonist assay. inhibition, % at 4.4 µM. actives 1.1% (n = 290,000); in the data active = inhibition above about 16%, passing the limit was not always enough;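 also: cells stimulated with the agonist NPW; 0% = agonist with vehicle and 100% = vehicle without agonist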
# Target sequence (P48145 whole entry, looked up): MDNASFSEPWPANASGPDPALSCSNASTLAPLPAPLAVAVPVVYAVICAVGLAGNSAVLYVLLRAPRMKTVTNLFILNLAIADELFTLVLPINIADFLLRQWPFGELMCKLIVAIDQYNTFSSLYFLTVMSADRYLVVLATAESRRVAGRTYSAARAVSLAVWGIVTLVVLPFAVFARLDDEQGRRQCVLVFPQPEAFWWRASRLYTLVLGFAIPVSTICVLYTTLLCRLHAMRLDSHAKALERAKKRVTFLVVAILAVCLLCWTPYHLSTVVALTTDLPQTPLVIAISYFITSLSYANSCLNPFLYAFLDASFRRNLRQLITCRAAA
# An asterisk follows results filed as active; nt = no result shown.
SMILES,GalR3 antagonist,OX1R antag-1,CHO parental Ca,OX1R antag-2,GPR7 antag
O=C(O)c1ccc(C(=O)c2ccc3c(c2)C(=O)N(CC2CCCO2)C3=O)cc1 (stereo not given),-0.5,55.5*,1.2,-2.1,-9.1
CSc1cccc(NC(=O)CN(C)S(=O)(=O)c2ccccc2)c1,-3.1,49.6*,-13.7,7.1,-15.7
Nc1cc(S(=O)(=O)Nc2ccccc2Cl)ccc1N1CCCCC1,-8.0,24.5,30.4*,45.3*,nt
CCN(CC)C(=O)CSc1nc2c(sc(=S)n2CC)c(=O)n1-c1ccccc1,-4.3,9.4,-22.4,-32.6,0.9
Cc1c(C2(c3c(C)n(C)n(-c4ccccc4)c3=O)C(=O)Nc3ccc(F)cc32)c(=O)n(-c2ccccc2)n1C,0.3,24.0,6.8,16.7,-7.1
CCN1CCc2c(OCC(=O)N3CCCc4ccccc43)cccc2C1=O,5.2,15.8,-8.3,-25.1,1.4
COc1ccc(NC(=S)NC(NC(=O)c2cccc(Cl)c2)C(Cl)(Cl)Cl)c([N+](=O)[O-])c1 (stereo not given),-2.6,30.8,26.3*,7.4,-3.9
COc1ccccc1NC(=O)Nc1ccnn1C1CCN(C(=O)c2cccnc2)CC1,-7.6,10.6,-9.4,-5.2,-9.3
COCCNC(=O)CCc1c(C)nc2c(c(C)nn2-c2ccc(C)cc2)c1C,-8.7,21.8,-6.4,-27.0,0.4
COc1cc(/C=N/NC(=O)CSc2cc(C)c(Br)cc2C)ccc1O,-3.1,48.0*,8.3,6.8,0.6
COc1cccc(N2C(=O)C(c3ccccc3)=C(c3nc4ccccc4s3)C2NC(C)=O)c1 (stereo not given),-1.3,53.0*,-13.4,-6.0,-7.8
O=C(c1ccc(CSc2nc3ccncc3[nH]2)cc1)N1CCN(c2cccc(Cl)c2)CC1,nt,33.6*,72.6*,22.4,-1.7
CCCCC1(C(=O)OC)NC(c2ccc(O)cc2)C2C(=O)N(c3ccccc3)C(=O)C21 (stereo not given),-9.6,-0.8,-7.1,-15.5,-11.9
O=C(NN(C(=O)c1ccccc1)c1cccs1)c1ccccc1,-7.6,nt,nt,nt,nt
S=C(NCc1ccc2c(c1)OCO2)Nc1ccc2nsnc2c1,-2.7,39.8,32.1,53.1*,7.8
CN(C)S(=O)(=O)c1ccc2c(c1)/C(=C/c1cc3c([nH]1)CCCC3)C(=O)N2,nt,-2.7,36.2*,28.7,nt
FC(F)(F)c1cc(CCN2CCNC[C@@H]2CC2CCCCC2)cc(C(F)(F)F)c1,-2.9,-5.6,51.2*,11.8,nt
CCOC(=O)c1cnc2c3c(noc13)CCC2,-6.2,nt,nt,nt,nt
CCCCN(C(=O)c1ccc(C)c(S(=O)(=O)N2CCOCC2)c1)c1c(N)n(CCCC)c(=O)[nH]c1=O,-3.4,25.0,-16.3,-22.0,nt
CCN(C(=O)COC(=O)c1cccc(S(=O)(=O)N2CCOCC2)c1)C1CCS(=O)(=O)C1 (stereo not given),-3.1,4.3,-4.3,-11.8,nt
COc1ccc(OC)c(CC(NC(C)=O)C(=O)NC2CCN(c3cc(C)nc4ncnn34)CC2)c1 (stereo not given),-1.2,-0.5,31.5*,-3.4,-6.2
O=C(O)CCn1nc(-c2ccc(F)cc2)cc(Cc2ccccc2)c1=O,nt,7.0,-5.8,-9.6,2.3
O=C1c2ccccc2C(=O)C1c1ccc2ccccc2n1,-2.1,50.9*,-6.3,-19.1,1.2
Cc1ccc(Cl)cc1N1CCN(C(=O)CNC(=O)c2ccc(Br)o2)CC1,-8.3,0.2,-14.7,-16.1,nt
CCC(CC)C(=O)Nc1cccc(C(=O)Nc2ccc(S(=O)(=O)Nc3ccc(C)cc3)cc2)c1,-5.8,54.4*,10.5,54.7*,-3.8
SMILES,GalR3 antagonist,OX1R antag-1,CHO parental Ca,OX1R antag-2,GPR7 antag
COc1ccc(NS(=O)(=O)c2ccc(S(=O)(=O)N3CCCC3)cc2)cc1,-5.5,17.2,40.2*,14.5,4.8
CCOc1ccc(-c2nnc3sc(COc4ccccc4)nn23)cc1,-5.6,8.7,-11.0,-28.9,-2.6
CCOC(=O)C1=C(c2ccccc2)NC(N)=NC1c1ccc(OCc2ccc(Cl)cc2)c(OC)c1 (stereo not given),-8.2,8.5,-10.9,-16.7,1.1
CCN1C(=O)/C(=C/c2ccc(N3CCCC3)cc2)NC1=S,-2.9,27.4,62.0*,73.8*,9.6
Cc1ccc(N/C(N)=N/c2nc(CSc3nnc(C)s3)cc(=O)[nH]2)c(C)c1,-2.8,10.4,-11.7,-27.1,30.7*
COc1ccc(-c2ccc3c(n2)CCCN3S(=O)(=O)c2ccc(C(F)(F)F)cc2)cc1,-2.6,nt,nt,nt,nt
O=[N+]([O-])c1ccc(CN2CCN(c3ccc([N+](=O)[O-])cc3)CC2)cc1,-13.1,2.9,7.0,-5.3,35.9
CSC[C@H]1CN(c2ccccc2)C(=O)[C@@H]1CC(=O)Nc1ccc(Br)cc1,-6.0,nt,nt,nt,nt
N#Cc1ccsc1NC(=O)c1ccc(Cl)c([N+](=O)[O-])c1,-1.7,88.3*,45.8*,25.2,19.9*
CN(C)CC[n+]1ccc(C(=O)c2ccccc2)cc1,-4.6,52.2*,-3.0,-11.4,-12.7
